# Key:
# Type in all cases: functional
# SK-OV-3 = assay: Antiproliferative activity against human SKOV3 cells after 48 hrs by sulforhodamine B assay; conditions: SK-OV-3, 48 h
# In short: (§1)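 NCI 60-cell-line panel covering nine cancer types (leukemia, non-small cell lung, colon, CNS, melanoma, ovarian, renal, prostate, breast). Compounds were first tested at a single dose, then in a five-dose screen (series starting 0.01, 0.1 …) if they met NCI threshold criteria. Reported per line: GI50 (molar concentration inhibiting 50% net growth), TGI (total growth inhibition) and LC50 (50% net cell death).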
# SNB-75 = assay: Antiproliferative activity against human SNB75 cells after 48 hrs by sulforhodamine B assay; conditions: SNB-75, 48 h; in short: as §1
# SK-MEL-28 = assay: Antiproliferative activity against human SK-MEL-28 cells after 48 hrs by sulforhodamine B assay; conditions: SK-MEL-28, 48 h; in short: as §1
# Malme-3M = assay: Antiproliferative activity against human MALME-3M cells after 48 hrs by sulforhodamine B assay; in short: as §1
# TK-10 = assay: Antiproliferative activity against human TK10 cells after 48 hrs by sulforhodamine B assay; conditions: TK-10, 48 h
# In short: (§2)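 NCI 60-cell-line panel screen: single dose 10 µM first, then 5-dose testing (0.01, 0.1, … molar series). For each line, GI50 is the molar concentration giving 50% inhibition of net cell growth, TGI gives total inhibition of net growth, and LC50 gives 50% net cell death. Method follows the NCI DTP protocol.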
# COLO 205 = assay: Antiproliferative activity against human COLO205 cells after 48 hrs by sulforhodamine B assay; conditions: COLO 205, 48 h; in short: as §1
# 786-0 = assay: Antiproliferative activity against human 786-0 cells after 48 hrs by sulforhodamine B assay; conditions: 786-0, 48 h; in short: as §1
# RXF 393 = assay: Antiproliferative activity against human RXF393 cells after 48 hrs by sulforhodamine B assay; conditions: RXF 393, 48 h; in short: as §1
# DU-145 = assay: Antiproliferative activity against human DU145 cells after 48 hrs by sulforhodamine B assay; conditions: DU-145, 48 h, read-out: LC50 (the source's name); in short: as §1
# NCI-H522 = assay: Antiproliferative activity against human NCI-H522 cells after 48 hrs by sulforhodamine B assay; conditions: NCI-H522, 48 h; in short: as §1
# IGROV-1 = assay: Antiproliferative activity against human IGROV1 cells after 48 hrs by sulforhodamine B assay; conditions: IGROV-1, 48 h; in short: as §1
# OVCAR-5 = assay: Antiproliferative activity against human OVCAR5 cells after 48 hrs by sulforhodamine B assay; conditions: OVCAR-5, 48 h; in short: as §1
# UACC-257 = assay: Antiproliferative activity against human UACC257 cells after 48 hrs by sulforhodamine B assay; conditions: UACC-257, 48 h; in short: as §2
# MOLT-4 = assay: Antiproliferative activity against human MOLT4 cells after 48 hrs by sulforhodamine B assay; conditions: MOLT-4, 48 h, read-out: LC50 (the source's name); in short: as §1
# T47D = assay: Antiproliferative activity against human T47D cells after 48 hrs by sulforhodamine B assay; in short: as §2
# NCI-H226 = assay: Antiproliferative activity against human NCI-H226 cells after 48 hrs by sulforhodamine B assay; conditions: NCI-H226, 48 h; in short: as §1
# HOP-62 = assay: Antiproliferative activity against human HOP62 cells after 48 hrs by sulforhodamine B assay; conditions: HOP-62, 48 h; in short: as §1
# OVCAR-8 = assay: Antiproliferative activity against human OVCAR8 cells after 48 hrs by sulforhodamine B assay; conditions: OVCAR-8, 48 h; in short: as §1
# SW-620 = assay: Antiproliferative activity against human SW620 cells after 48 hrs by sulforhodamine B assay; conditions: SW-620, 48 h; in short: as §2
# SNB-19 = assay: Antiproliferative activity against human SNB19 cells after 48 hrs by sulforhodamine B assay; conditions: SNB-19, 48 h; in short: as §1
# HCC 2998 = assay: Antiproliferative activity against human HCC2998 cells after 48 hrs by sulforhodamine B assay; conditions: HCC 2998, 48 h; in short: as §1
# A549 = assay: Antiproliferative activity against human A549 cells after 48 hrs by sulforhodamine B assay; conditions: A549, 48 h; in short: as §1
# [1] = Antiproliferative activity against human Hs 578T cells after 48 hrs by sulforhodamine B assay; in short: as §1
# SF-268 = assay: Antiproliferative activity against human SF268 cells after 48 hrs by sulforhodamine B assay; conditions: SF-268, 48 h; in short: as §1
# NCI-H460 = assay: Antiproliferative activity against human NCI-H460 cells after 48 hrs by sulforhodamine B assay; conditions: NCI-H460, 48 h; in short: as §1
# [2] = Antiproliferative activity against human […] cells after 48 hrs by sulforhodamine B assay; in short: as §1
# K562 = assay: Antiproliferative activity against human K562 cells after 48 hrs by sulforhodamine B assay; conditions: K562, 48 h; in short: as §1
# CAKI-1 = assay: Antiproliferative activity against human Caki1 cells after 48 hrs by sulforhodamine B assay; conditions: CAKI-1, 48 h; in short: as §1
# U-251 = assay: Antiproliferative activity against human U251 cells after 48 hrs by sulforhodamine B assay; conditions: U-251, 48 h; in short: as §2
# SF-539 = assay: Antiproliferative activity against human SF539 cells after 48 hrs by sulforhodamine B assay; conditions: SF-539, 48 h, read-out: LC50 (the source's name); in short: as §1
# UO-31 = assay: Antiproliferative activity against human UO31 cells after 48 hrs by sulforhodamine B assay; conditions: UO-31, 48 h; in short: as §2
# [3] = read-out: LC50 (the source's name)
smiles,measurement,setting,value
Nc1nn(C(=O)Nc2ccc(Cc3ccccc3)cc2)c2ccccc12,TGI,SK-OV-3,> 100 µM
same,CC50,SK-OV-3; [3],> 100 µM
same,GI50,SNB-75,17 µM
same,LC50 (concentration causing 50% net cell death),SNB-75,> 100 µM
same,TGI,SNB-75,47.4 µM
same,TGI,SK-MEL-28,> 100 µM
same,CC50,SK-MEL-28; [3],> 100 µM
same,LC50 (concentration causing 50% net cell death),Malme-3M,> 100 µM
same,TGI,Malme-3M,64.1 µM
same,TGI,TK-10,> 100 µM
same,CC50,TK-10; [3],> 100 µM
same,LC50 (concentration causing 50% net cell death),COLO 205,> 100 µM
same,TGI,COLO 205,37.7 µM
same,TGI,786-0,26.2 µM
same,CC50,786-0; [3],92.7 µM
same,TGI,RXF 393,58.2 µM
same,CC50,RXF 393; [3],> 100 µM
same,CC50,DU-145,> 100 µM
same,GI50,NCI-H522,2.9 µM
same,LC50 (concentration causing 50% net cell death),NCI-H522,> 100 µM
same,TGI,NCI-H522,> 100 µM
same,TGI,IGROV-1,48.8 µM
same,CC50,IGROV-1; [3],> 100 µM
same,TGI,OVCAR-5,> 100 µM
same,CC50,OVCAR-5; [3],> 100 µM
same,GI50,UACC-257,10 µM
same,TGI,UACC-257,50.9 µM
same,CC50,UACC-257; [3],> 100 µM
same,CC50,MOLT-4,> 100 µM
same,LC50 (concentration giving 50% net cell death),T47D,> 100 µM
same,TGI,T47D,> 100 µM
same,TGI,NCI-H226,58.2 µM
same,CC50,NCI-H226; [3],> 100 µM
same,LC50 (concentration causing 50% net cell death),HOP-62,> 100 µM
same,TGI,HOP-62,46.5 µM
same,TGI,OVCAR-8,63.9 µM
same,CC50,OVCAR-8; [3],> 100 µM
same,TGI,SW-620,41.5 µM
same,CC50,SW-620; [3],> 100 µM
same,TGI,SNB-19,> 100 µM
same,CC50,SNB-19; [3],> 100 µM
same,TGI,HCC 2998,35.9 µM
same,CC50,HCC 2998; [3],> 100 µM
same,TGI,A549,48.6 µM
same,CC50,A549; [3],> 100 µM
same,TGI,[1],71.8 µM
same,CC50,[1]; [3],> 100 µM
same,TGI,SF-268,32.3 µM
same,CC50,SF-268; [3],> 100 µM
same,TGI,NCI-H460,13 µM
same,GI50,[2],1.86 µM
same,TGI,[2],25.8 µM
same,CC50,[2]; [3],84 µM
same,GI50,K562,1.2 µM
same,LC50 (concentration causing 50% net cell death),K562,> 100 µM
same,TGI,CAKI-1,58 µM
same,CC50,CAKI-1; [3],> 100 µM
same,LC50 (concentration giving 50% net cell death),U-251,65.9 µM
same,TGI,U-251,30.2 µM
same,CC50,SF-539,> 100 µM
same,TGI,UO-31,> 100 µM
same,CC50,UO-31; [3],> 100 µM

# From ChEMBL document CHEMBL1649392, “Synthesis of substituted 3-amino-N-phenyl-1H-indazole-1-carboxamides endowed with antiproliferative activity” (Eur J Med Chem, 2011)
